Values after ≈ are worked out from the molar mass of the structure shown. *1 amine or outer side, *2 acyl side, *3 side chain or, on linkers, in order; H or OH if unused. Where a SMILES comes first, the peptide text is derived from it. Bridges are numbered along the chain shown (N, C = ends). [ ]: non-standard residue; d: D form. The star is where a group is joined. hTyr(3S-OH,4S-OH,3'-OSO3H) = N[C@H](C(=O)O)[C@H](O)[C@@H](O)c1ccc(O)c(OS(=O)(=O)O)c1; Orn(4R-OH,5R-OH) = O=C([C@H](C[C@@H](O)[C@@H](O)N[*:3])N[*:1])[*:2]; Pro(3S-OH,4S-Me) = C[C@H]1CN[C@H](C(=O)O)[C@H]1O; X1 = CCCCCOc1ccc(-c2cc(-c3ccc(C(=O)*)cc3)no2)cc1; Gln(3R-OH) = NC(=O)C[C@@H](O)[C@H](N)C(=O)O; Hyp = O=C(O)[C@@H]1C[C@@H](O)CN1
Experiments:
Assay type in all cases: functional
Candida albicans [1] = assay: Antifungal activity against Candida albicans after 48 hrs by CLSI method
Candida tropicalis [2] = assay: Antifungal activity against Candida tropicalis assessed as susceptible dose-dependent isolates after 48 hrs by CLSI method
How it was run: (§1)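 Broth microdilution MICs were run on invasive clinical Candida isolates under CLSI M27-A2, with incubation at 35°C for 48 h before reading. Control strains were C. parapsilosis ATCC 22019 and C. krusei ATCC 6258. MICs were interpreted under the same guideline to place isolates as susceptible, susceptible-dose dependent or resistant, reported as percentage of isolates per category, with MIC range, MIC50 and MIC90.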

Pichia kudriavzevii [3] = assay: Antifungal activity against Candida krusei after 48 hrs by CLSI method
How it was run: as §1, with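 “reading.” for “reading. Control strains were C. parapsilosis ATCC 22019 and C. krusei ATCC 6258.”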

Candida albicans [4] = assay: Antifungal activity against Candida albicans assessed as susceptible isolates after 48 hrs by CLSI method; how it was run: as §1
Nakaseomyces glabratus [5] = assay: Antifungal activity against Candida glabrata after 48 hrs by CLSI method
[6] = system: Meyerozyma guilliermondii; assay: Antifungal activity against Candida guilliermondii after 48 hrs by CLSI method
Candida albicans [7] = assay: Antifungal activity against Candida albicans assessed as resistant isolates after 48 hrs by CLSI method; how it was run: as §1
Candida parapsilosis [8] = assay: Antifungal activity against Candida parapsilosis after 48 hrs by CLSI method; details: Lodderomyces parapsilosis; how it was run: as §1
Pichia kudriavzevii [9] = assay: Antifungal activity against Candida krusei assessed as susceptible dose-dependent isolates after 48 hrs by CLSI method; how it was run: as §1
Candida parapsilosis [10] = assay: Antifungal activity against Candida parapsilosis assessed as susceptible dose-dependent isolates after 48 hrs by CLSI method; how it was run: as §1
Clavispora lusitaniae [11] = assay: Antifungal activity against Candida lusitaniae assessed as susceptible dose-dependent isolates after 48 hrs by CLSI method; how it was run: as §1
Candida tropicalis [12] = assay: Antifungal activity against Candida tropicalis after 48 hrs by CLSI method; how it was run: as §1
Nakaseomyces glabratus [13] = assay: Antifungal activity against Candida glabrata assessed as resistant isolates after 48 hrs by CLSI method; how it was run: as §1
Candida albicans [14] = assay: Antifungal activity against Candida albicans assessed as susceptible dose-dependent isolates after 48 hrs by CLSI method; how it was run: as §1
Candida tropicalis [15] = assay: Antifungal activity against Candida tropicalis assessed as resistant isolates after 48 hrs by CLSI method; how it was run: as §1
Clavispora lusitaniae [16] = assay: Antifungal activity against Candida lusitaniae assessed as susceptible isolates after 48 hrs by CLSI method; how it was run: as §1
[17] = system: Meyerozyma guilliermondii; assay: Antifungal activity against Candida guilliermondii assessed as susceptible isolates after 48 hrs by CLSI method; how it was run: as §1
Candida parapsilosis [18] = assay: Antifungal activity against Candida parapsilosis assessed as resistant isolates after 48 hrs by CLSI method; how it was run: as §1
Pichia kudriavzevii [19] = assay: Antifungal activity against Candida krusei assessed as resistant isolates after 48 hrs by CLSI method; how it was run: as §1
Clavispora lusitaniae [20] = assay: Antifungal activity against Candida lusitaniae after 48 hrs by CLSI method
Pichia kudriavzevii [21] = assay: Antifungal activity against Candida krusei assessed as susceptible isolates after 48 hrs by CLSI method; how it was run: as §1
Nakaseomyces glabratus [22] = assay: Antifungal activity against Candida glabrata assessed as susceptible isolates after 48 hrs by CLSI method; how it was run: as §1
Nakaseomyces glabratus [23] = assay: Antifungal activity against Candida glabrata assessed as susceptible dose-dependent isolates after 48 hrs by CLSI method; how it was run: as §1
Candida tropicalis [24] = assay: Antifungal activity against Candida tropicalis assessed as susceptible isolates after 48 hrs by CLSI method; how it was run: as §1
[25] = system: Meyerozyma guilliermondii; assay: Antifungal activity against Candida guilliermondii assessed as susceptible dose-dependent isolates after 48 hrs by CLSI method; how it was run: as §1
Candida parapsilosis [26] = assay: Antifungal activity against Candida parapsilosis assessed as susceptible isolates after 48 hrs by CLSI method; how it was run: as §1
[27] = system: Meyerozyma guilliermondii; assay: Antifungal activity against Candida guilliermondii assessed as resistant isolates after 48 hrs by CLSI method; how it was run: as §1
Clavispora lusitaniae [28] = assay: Antifungal activity against Candida lusitaniae assessed as resistant isolates after 48 hrs by CLSI method; how it was run: as §1

CCC(C)n1ncn(-c2ccc(N3CCN(c4ccc(OCC5COC(Cn6cncn6)(c6ccc(Cl)cc6Cl)O5)cc4)CC3)cc2)c1=O (stereo not drawn) [ITRACONAZOLE]
MIC50 (Candida albicans [1]): 0.03 mg/L (≈ 0.0425 µM) | MIC90 (Candida albicans [1]): 0.03 mg/L (≈ 0.0425 µM) | Activity (Candida tropicalis [2]): 35% | MIC50 (Pichia kudriavzevii [3]): 0.5 mg/L (≈ 0.709 µM) | MIC90 (Pichia kudriavzevii [3]): 0.5 mg/L (≈ 0.709 µM) | Activity (Candida albicans [4]): 98% | MIC50 (Nakaseomyces glabratus [5]): 1 mg/L (≈ 1.42 µM) | MIC90 (Nakaseomyces glabratus [5]): 1 mg/L (≈ 1.42 µM) | MIC50 [6]: 0.5 mg/L (≈ 0.709 µM) | MIC90 [6]: 0.5 mg/L (≈ 0.709 µM) | Activity (Candida albicans [7]): 0% | MIC50 (Candida parapsilosis [8]): 0.06 mg/L (≈ 0.085 µM) | MIC90 (Candida parapsilosis [8]): 0.25 mg/L (≈ 0.354 µM) | Activity (Pichia kudriavzevii [9]): 90% | Activity (Candida parapsilosis [10]): 22% | Activity (Clavispora lusitaniae [11]): 0% | MIC50 (Candida tropicalis [12]): 0.12 mg/L (≈ 0.17 µM) | MIC90 (Candida tropicalis [12]): 0.25 mg/L (≈ 0.354 µM) | Activity (Nakaseomyces glabratus [13]): 63% | Activity (Candida albicans [14]): 2% | Activity (Candida tropicalis [15]): 0% | Activity (Clavispora lusitaniae [16]): 100% | Activity [17]: 6% | Activity (Candida parapsilosis [18]): 0% | Activity (Pichia kudriavzevii [19]): 10% | MIC50 (Clavispora lusitaniae [20]): 0.06 mg/L (≈ 0.085 µM) | MIC90 (Clavispora lusitaniae [20]): 0.06 mg/L (≈ 0.085 µM) | Activity (Pichia kudriavzevii [21]): 0% | Activity (Nakaseomyces glabratus [22]): 0% | Activity (Nakaseomyces glabratus [23]): 37% | Activity (Candida tropicalis [24]): 65% | Activity [25]: 88% | Activity (Candida parapsilosis [26]): 78%

CCCCCOc1ccc(-c2cc(-c3ccc(C(=O)N[C@H]4C[C@@H](O)[C@@H](O)NC(=O)[C@@H]5[C@@H](O)[C@@H](C)CN5C(=O)[C@H]([C@H](O)CC(N)=O)NC(=O)[C@H]([C@H](O)[C@@H](O)c5ccc(O)c(OS(=O)(=O)O)c5)NC(=O)[C@@H]5C[C@@H](O)CN5C(=O)[C@H]([C@@H](C)O)NC4=O)cc3)no2)cc1 [MICAFUNGIN] (X1-[Orn(4R-OH,5R-OH)]T[Hyp][hTyr(3S-OH,4S-OH,3'-OSO3H)][Gln(3R-OH)][Pro(3S-OH,4S-Me)]; lactam 1-C)
MIC (Candida albicans [1]): 0.007 mg/L (≈ 0.00551 µM) | MIC50 (Candida albicans [1]): 0.007 mg/L (≈ 0.00551 µM) | MIC90 (Candida albicans [1]): 0.015 mg/L (≈ 0.0118 µM) | MIC (Pichia kudriavzevii [3]): 0.25 mg/L (≈ 0.197 µM) | MIC50 (Pichia kudriavzevii [3]): 0.25 mg/L (≈ 0.197 µM) | MIC90 (Pichia kudriavzevii [3]): 0.5 mg/L (≈ 0.394 µM) | MIC50 (Nakaseomyces glabratus [5]): 0.06 mg/L (≈ 0.0472 µM) | MIC90 (Nakaseomyces glabratus [5]): 0.06 mg/L (≈ 0.0472 µM) | MIC50 [6]: 1 mg/L (≈ 0.787 µM) | MIC90 [6]: 1 mg/L (≈ 0.787 µM) | MIC50 (Candida parapsilosis [8]): 2 mg/L (≈ 1.57 µM) | MIC90 (Candida parapsilosis [8]): 2 mg/L (≈ 1.57 µM) | MIC (Candida tropicalis [12]): 0.06 mg/L (≈ 0.0472 µM) | MIC50 (Candida tropicalis [12]): 0.06 mg/L (≈ 0.0472 µM) | MIC90 (Candida tropicalis [12]): 0.12 mg/L (≈ 0.0945 µM) | MIC50 (Clavispora lusitaniae [20]): 0.25 mg/L (≈ 0.197 µM) | MIC90 (Clavispora lusitaniae [20]): 0.25 mg/L (≈ 0.197 µM)

CC[C@@H]([C@H](C)O)n1ncn(-c2ccc(N3CCN(c4ccc(OC[C@@H]5CO[C@@](Cn6cncn6)(c6ccc(F)cc6F)C5)cc4)CC3)cc2)c1=O [POSACONAZOLE]
MIC (Candida albicans [1]): 0.015 mg/L (≈ 0.0214 µM) | MIC50 (Candida albicans [1]): 0.015 mg/L (≈ 0.0214 µM) | MIC90 (Candida albicans [1]): 0.03 mg/L (≈ 0.0428 µM) | MIC50 (Pichia kudriavzevii [3]): 0.25 mg/L (≈ 0.357 µM) | MIC90 (Pichia kudriavzevii [3]): 0.25 mg/L (≈ 0.357 µM) | MIC50 (Nakaseomyces glabratus [5]): 0.5 mg/L (≈ 0.713 µM) | MIC90 (Nakaseomyces glabratus [5]): 0.5 mg/L (≈ 0.713 µM) | MIC50 [6]: 0.12 mg/L (≈ 0.171 µM) | MIC90 [6]: 0.25 mg/L (≈ 0.357 µM) | MIC (Candida parapsilosis [8]): 0.03 mg/L (≈ 0.0428 µM) | MIC50 (Candida parapsilosis [8]): 0.03 mg/L (≈ 0.0428 µM) | MIC90 (Candida parapsilosis [8]): 0.06 mg/L (≈ 0.0856 µM) | MIC50 (Candida tropicalis [12]): 0.06 mg/L (≈ 0.0856 µM) | MIC90 (Candida tropicalis [12]): 0.25 mg/L (≈ 0.357 µM) | MIC50 (Clavispora lusitaniae [20]): 0.03 mg/L (≈ 0.0428 µM) | MIC90 (Clavispora lusitaniae [20]): 0.03 mg/L (≈ 0.0428 µM)

C[C@@H](c1ncncc1F)[C@](O)(Cn1cncn1)c1ccc(F)cc1F [VORICONAZOLE]
MIC (Candida albicans [1]): 0.015 mg/L (≈ 0.0429 µM) | MIC50 (Candida albicans [1]): 0.015 mg/L (≈ 0.0429 µM) | MIC90 (Candida albicans [1]): 0.03 mg/L (≈ 0.0859 µM) | Activity (Candida tropicalis [2]): 0% | MIC50 (Pichia kudriavzevii [3]): 0.5 mg/L (≈ 1.43 µM) | MIC90 (Pichia kudriavzevii [3]): 0.5 mg/L (≈ 1.43 µM) | Activity [27]: 0% | Activity (Candida albicans [4]): 100% | MIC50 (Nakaseomyces glabratus [5]): 0.5 mg/L (≈ 1.43 µM) | MIC90 (Nakaseomyces glabratus [5]): 1 mg/L (≈ 2.86 µM) | MIC50 [6]: 0.06 mg/L (≈ 0.172 µM) | MIC90 [6]: 0.12 mg/L (≈ 0.344 µM) | Activity (Candida albicans [7]): 0% | MIC50 (Candida parapsilosis [8]): 0.03 mg/L (≈ 0.0859 µM) | MIC90 (Candida parapsilosis [8]): 0.06 mg/L (≈ 0.172 µM) | Activity (Pichia kudriavzevii [9]): 3% | Activity (Candida parapsilosis [10]): 0% | Activity (Clavispora lusitaniae [11]): 0% | MIC50 (Candida tropicalis [12]): 0.12 mg/L (≈ 0.344 µM) | MIC90 (Candida tropicalis [12]): 0.12 mg/L (≈ 0.344 µM) | Activity (Nakaseomyces glabratus [13]): 4% | Activity (Candida albicans [14]): 0% | Activity (Candida tropicalis [15]): 0% | Activity (Clavispora lusitaniae [16]): 100% | Activity [17]: 97% | Activity (Candida parapsilosis [18]): 0% | Activity (Pichia kudriavzevii [19]): 3% | MIC (Clavispora lusitaniae [20]): 0.015 mg/L (≈ 0.0429 µM) | MIC50 (Clavispora lusitaniae [20]): 0.015 mg/L (≈ 0.0429 µM) | MIC90 (Clavispora lusitaniae [20]): 0.015 mg/L (≈ 0.0429 µM) | Activity (Pichia kudriavzevii [21]): 95% | Activity (Nakaseomyces glabratus [22]): 94% | Activity (Nakaseomyces glabratus [23]): 2% | Activity (Candida tropicalis [24]): 100% | Activity (Clavispora lusitaniae [28]): 0% | Activity [25]: 3% | Activity (Candida parapsilosis [26]): 100%
